Here are results for 12 compounds from ChEMBL document CHEMBL1811784, “Synthesis and SERCA activities of structurally simplified cyclopiazonic acid analogues” (Bioorg Med Chem, 2011).

Each structure is given as a SMILES string.

The experiment is described as follows: Inhibition of Heliothis virescens SERCA expressed in Sf9 cells assessed as ATP depletion measured after 60 mins by luciferin/luciferase coupled reporter gene assay. The method, boiled down:
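Microsomal membranes from Sf9 cells coinfected with baculovirus carrying full-length H. virescens SERCA (aa 2-1000), MOI 0.3, harvested after 3 days. 0.4 µg/mL enzyme with 0.05 mM ATP, inhibitor 3.2 nM–50 µM final, MOPS pH 7.5 buffer with Mg2+, Ca2+/EGTA, A23187. Remaining ATP read by luciferin/luciferase luminescence. Quadruplicates, normalized, sigmoid fit for IC50. Luciferase-only counterscreen run without SERCA.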
A general note: In a reporter assay the amount or activity of a reporter protein is the signal.
As usually defined, the IC50 is the concentration needed to halve the response being measured. `CC(=O)C1=C(O)[C@@H]2[C@H]3c4c[nH]c5cccc(c45)C[C@H]3C(C)(C)N2C1=O` [CYCLOPIAZONIC ACID]: the IC50 was 0.01 µM.

Consider `CC(O)=C1C(=O)C2c3ccccc3C(C)(C)N2C1=O` (mixture of isomers), for which the IC50 is over 50 µM.

As for `CC(O)=C1C(=O)N2c3ccccc3C(C)(C)N2C1=O` (mixture of isomers), the IC50 was determined as 40 µM.

Consider `CC(O)=C1C(=O)N2[C@H]3CCCC[C@H]3C(C)(C)N2C1=O` (mixture of isomers), for which the IC50 was 40 µM.

As for `CC(C)(C)c1cc(O)c(C(C)(C)C)cc1O`, the IC50 worked out at 0.13 µM.

As for `C/C(O)=C1\C(=O)[C@@H]2[C@H]3[C@@H]4C(=O)N(C)c5cccc(c54)C[C@H]3C(C)(C)N2C1=O` [SPERADINE A], the IC50 worked out at 8 µM.

Turning to `COC(=O)[C@H]1NC(C)(C)[C@@H]2Cc3cccc4[nH]cc(c34)[C@H]12`, the 50% inhibitory concentration (IC50) is over 50 µM.

Consider `CC(O)=C1C(=O)[C@@H]2[C@H]3CCCC[C@H]3C(C)(C)N2C1=O` (mixture of isomers), for which the IC50 was 0.63 µM.

Take `CC(O)=C1C(=O)[C@H]2[C@H]3CCCC[C@H]3C(C)(C)N2C1=O` (mixture of isomers): the IC50 turned out to be 19.9 µM.

Consider `C/C(O)=C1\C(=O)[C@@H]2[C@H]3c4c[nH]c5cccc(c45)C[C@@H]3C(C)(C)N2C1=O`, for which the concentration for half-maximal inhibition (IC50) was found to be 5 µM.

With `C/C(O)=C1\C(=O)[C@H]2[C@H]3c4c[nH]c5cccc(c45)C[C@H]3C(C)(C)N2C1=O`, the IC50 was 0.5 µM.

With `CC(O)=C1C(=O)C2Cc3ccccc3C(C)(C)N2C1=O` (mixture of isomers), the IC50 is 6.3 µM.
